Measured values taken from ChEMBL document CHEMBL1132285, “The presence of substituents on the aryl moiety of the aryl phosphoramidate derivative of d4T enhances anti-HIV efficacy in cell culture: A structure-activity relationship” (J Med Chem, 1999).

Key:
CCRF-CEM [1] = assay: In vitro effective compound concentration required to protect CEM/TK cells against the cytopathogenicity of HIV-2; details: Homo sapiens
CCRF-CEM [2] = assay: In vitro effective compound concentration required to protect CEM/O cells against the cytopathogenicity of HIV-1; format: functional, cell-based; details: Homo sapiens
Summary of the method: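 CEM/0 cells at 250 000 cells/mL were infected with HIV-1 (~20 CCID50/mL) or HIV-2 strain ROD (~100 CCID50/mL), then mixed 1:1 with compound dilutions. After 4 days at 37 °C, giant cell formation was scored. EC50 is the concentration inhibiting HIV-induced giant cell formation by 50%. Values are means of 2–4 independent experiments.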

Cc1cn([C@H]2C=C[C@@H](CO)O2)c(=O)[nH]c1=O [STAVUDINE]
EC50 (CCRF-CEM [1]): 33 µM | EC50 (CCRF-CEM [2]): 0.651 µM
